Laboratory results taken from article PMC6447844 (Cancer Science, 2019).
Where two headings read alike, the source gives them in different places.

Legend:
[1] = system: Japanese patients with advanced solid tumors; test: Safety assessment; type: in vivo, human
How it was run: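 Patients took oral test compound daily (capsule or tablet, q.d. or b.i.d.) in 28-day cycles until progression, intolerable toxicity or withdrawal. AEs graded by CTCAE v4.0, alongside regular laboratory tests, physical examination, vital signs, weight and periodic ECG. Safety set: patients with at least one dose and at least one valid postbaseline safety assessment.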

[2] = system: Japanese patients with advanced solid tumors; type: in vivo, human; conditions: for DLT event: one patient
How it was run: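 Open-label phase I at two Japanese centres; oral test compound given q.d. or b.i.d. as capsule or tablet in 28-day cycles, escalated by a 2-parameter Bayesian logistic regression model with overdose control. DLT: grade 3 or 4 AE or abnormal laboratory value (CTCAE v4.0), not attributed to disease, intercurrent illness or co-medication, within the first 28 days. MTD: highest dose not expected to cause DLT in >33% of patients.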

[3] = Plasma pharmacokinetics of capmatinib; type: in vivo, human; conditions: for AUC / Cmax: 400 mg, 400 mg b.i.d., day 15; for AUC: Mean AUCtau; for Cmax: Mean Cmax
advanced solid tumors = test: Tumor assessment by CT/MRI according to RECIST version 1.1; type: in vivo, human; conditions: investigator assessed; eight of 44 patients
[4] = system: MET kinase versus other kinases (panel of 57 human kinases); conditions: cited from earlier work
[5] = system: MET-dependent (amplified/autocrine) tumor models; conditions: at tolerable doses; cited from earlier work
[6] = study CINC280X2103; ref data on file; cited from earlier work
MET = conditions: read-out: IC50 (MET, biochemical); cited from earlier work
[7] = regardless of relationship, all patients, n = 44
[8] = regardless of study drug relationship, all patients
[9] = human, plasma, oral, capsule group
[10] = human, plasma, oral, tablet group

Q: Which “Patients with one or more dose interruptions” value ([1]; 21 patients) does the source give for `CNC(=O)c1ccc(-c2cnc3ncc(Cc4ccc5ncccc5c4)n3n2)cc1F` [capmatinib] here?
A: 47.7%

Q: And the “AE requiring dose adjustment and/or interruption” value ([1]; 26 of 44 patients)?
A: 59.1%

Q: What about the Overall tolerability ([1]; Japanese patients, overall) of the same compound?
A: well tolerated

Q: And the “Changes in vital signs and ECG intervals” value ([1]; all patients)?
A: no clinically meaningful changes or trends

Q: And the “Colitis ulcerative, grade 3/4 suspected to be drug-related” value ([1]; all patients)?
A: 1 n

Q: And the “Decreased appetite requiring dose adjustment and/or interruption” value ([1]; all patients)?
A: 6.8%

Q: And the “Decreased appetite, suspected to be drug-related” value ([1]; all patients)?
A: 29.5%

Q: What about the “Depression, grade 3/4 suspected to be drug-related” value ([1]; all patients) of the same compound?
A: 1 n

Q: What about the “Diarrhea, suspected to be drug-related” value ([1]; all patients) of the same compound?
A: 20.5%

Q: And the “Hypophosphatemia, grade 3/4 suspected to be drug-related” value ([1]; all patients)?
A: 1 n

Q: What about the “Increased ALT and AST, grade 3/4 suspected to be drug-related” value ([1]; all patients) of the same compound?
A: 1 n

Q: And the “Increased GGT, grade 3/4 suspected to be drug-related” value ([1]; all patients)?
A: 1 n

Q: And the “Increased blood creatinine requiring dose adjustment and/or interruption” value ([1]; all patients)?
A: 20.5%

Q: And the “Increased blood creatinine, suspected to be drug-related” value ([1]; all patients)?
A: 45.5%

Q: What about the “Lung infection, grade 3/4 suspected to be drug-related” value ([1]; all patients) of the same compound?
A: 1 n

Q: And the “Nausea requiring dose adjustment and/or interruption” value ([1]; all patients)?
A: 13.6%

Q: What about the “Nausea, suspected to be drug-related” value ([1]; all patients) of the same compound?
A: 31.8%

Q: What about the “On-treatment deaths (within 28 days after discontinuation)” value ([1]; all patients) of the same compound?
A: No on‐treatment deaths

Q: What about the “Patients experiencing one or more AE” value ([1]; all patients) of the same compound?
A: 95.5%

Q: What about the “QTcB increase from baseline of more than 30 ms” value ([1]; all patients) of the same compound?
A: three

Q: What about the “Treatment-emergent prolongation of QTcB of more than 450 ms” value ([1]; all patients) of the same compound?
A: three

Q: What about the “Treatment-emergent prolongation of QTcB of more than 480 ms” value ([1]; all patients) of the same compound?
A: one

Q: And the “Vomiting requiring dose adjustment and/or interruption” value ([1]; all patients)?
A: 6.8%

Q: What about the “Vomiting, suspected to be drug-related” value ([1]; all patients) of the same compound?
A: 29.5%

Q: What about the “AE leading to discontinuation” value ([1]; all patients, n = 44) of the same compound?
A: 4 (9.1) n (%)

Q: And the “AE requiring dose interruption and/or reduction” value ([1]; all patients, n = 44)?
A: 26 (59.1) n (%)

Q: And the “AE requiring dose interruption and/or reduction, Suspected to be drug-related” value ([1]; all patients, n = 44)?
A: 17 (38.6) n (%)

Q: And the “All deaths (incl. more than 28 days after discontinuation)” value ([1]; all patients, n = 44)?
A: 1 (2.3) n (%)

Q: What about the “On-treatment deaths (up to 28 d after discontinuation)” value ([1]; all patients, n = 44) of the same compound?
A: 0 n (%)

Q: And the “Patients experiencing ≥1 AE, Suspected to be drug-related” value ([1]; all patients, n = 44)?
A: 37 (84.1) n (%)

Q: And the SAE ([1]; all patients, n = 44)?
A: 7 (15.9) n (%)

Q: What about the “SAE, Suspected to be drug-related” value ([1]; all patients, n = 44) of the same compound?
A: 2 (4.5) n (%)

Q: What about the “Total number of patients experiencing ≥1 AE” value ([1]; all patients, n = 44) of the same compound?
A: 42 (95.5) n (%)

Q: What about the “Discontinuation due to AE (all grades)” value ([1]; four of 44 patients) of the same compound?
A: 9.1%

Q: What about the “AE suspected to be drug-related” value ([1]; mainly grade 1/2, 37 patients) of the same compound?
A: 84.1%

Q: What about the “Patients with dose interrupted only once” value ([1]; nine patients) of the same compound?
A: 20.5%

Q: And the Tolerability ([1]; p.o. 400 mg b.i.d. in tablet formulation)?
A: well tolerated

Q: And the “Anemia, All grades” value [1, 7]?
A: 7 (15.9) n (%)

Q: And the “Anemia, Grade 3/4” value [1, 7]?
A: 0 n (%)

Q: And the “Any AE, All grades” value [1, 7]?
A: 42 (95.5) n (%)

Q: What about the “Any AE, Grade 3/4” value [1, 7] of the same compound?
A: 15 (34.1) n (%)

Q: And the “Constipation, All grades” value [1, 7]?
A: 7 (15.9) n (%)

Q: And the “Constipation, Grade 3/4” value [1, 7]?
A: 0 n (%)

Q: What about the “Decreased appetite, All grades” value [1, 7] of the same compound?
A: 18 (40.9) n (%)

Q: And the “Decreased appetite, grade 3/4” value [1, 7]?
A: 3 (6.8) n (%)

Q: What about the “Diarrhea, All grades” value [1, 7] of the same compound?
A: 11 (25.0) n (%)

Q: And the “Diarrhea, Grade 3/4” value [1, 7]?
A: 0 n (%)

Q: And the “Edema peripheral, All grades” value [1, 7]?
A: 9 (20.5) n (%)

Q: And the “Edema peripheral, Grade 3/4” value [1, 7]?
A: 1 (2.3) n (%)

Q: What about the “Fatigue, All grades” value [1, 7] of the same compound?
A: 7 (15.9) n (%)

Q: And the “Fatigue, Grade 3/4” value [1, 7]?
A: 0 n (%)

Q: And the “Hypoalbuminemia, All grades” value [1, 7]?
A: 10 (22.7) n (%)

Q: And the “Hypoalbuminemia, grade 3/4” value [1, 7]?
A: 2 (4.5) n (%)

Q: And the “Increased blood creatinine, All grades” value [1, 7]?
A: 23 (52.3) n (%)

Q: And the “Increased blood creatinine, Grade 3/4” value [1, 7]?
A: 0 n (%)

Q: And the “Malaise, All grades” value [1, 7]?
A: 8 (18.2) n (%)

Q: And the “Malaise, Grade 3/4” value [1, 7]?
A: 0 n (%)

Q: What about the “Nausea, All grades” value [1, 7] of the same compound?
A: 21 (47.7) n (%)

Q: What about the “Nausea, Grade 3/4” value [1, 7] of the same compound?
A: 0 n (%)

Q: What about the “Pyrexia, All grades” value [1, 7] of the same compound?
A: 8 (18.2) n (%)

Q: And the “Pyrexia, Grade 3/4” value [1, 7]?
A: 0 n (%)

Q: And the “Vomiting, All grades” value [1, 7]?
A: 17 (38.6) n (%)

Q: What about the “Vomiting, Grade 3/4” value [1, 7] of the same compound?
A: 0 n (%)

Q: And the “Grade 3/4 AE” value ([1]; regardless of study drug relationship, 15 patients)?
A: 34.1%

Q: And the “Ascites, grade 3/4” value [1, 8]?
A: 4.5%

Q: What about the “Decreased appetite, all grades” value [1, 8] of the same compound?
A: 40.9%

Q: What about the “Decreased appetite, grade 3/4” value [1, 8] of the same compound?
A: 6.8%

Q: And the “Diarrhea, all grades” value [1, 8]?
A: 25.0%

Q: And the “Hypoalbuminemia, all grades” value [1, 8]?
A: 22.7%

Q: What about the “Hypoalbuminemia, grade 3/4” value [1, 8] of the same compound?
A: 4.5%

Q: What about the “Hyponatremia, grade 3/4” value [1, 8] of the same compound?
A: 9.1%

Q: And the “Hypophosphatemia, grade 3/4” value [1, 8]?
A: 4.5%

Q: What about the “Increased GGT, grade 3/4” value [1, 8] of the same compound?
A: 4.5%

Q: What about the “Increased blood creatinine, all grades” value [1, 8] of the same compound?
A: 52.3%

Q: And the “Nausea, all grades” value [1, 8]?
A: 47.7%

Q: And the “Peripheral edema, all grades” value [1, 8]?
A: 20.5%

Q: And the “Vomiting, all grades” value [1, 8]?
A: 38.6%

Q: And the “Grade 3/4 AE suspected to be drug-related” value ([1]; seven patients)?
A: 15.9%

Q: And the “Patients with one dose reduction” value ([1]; three patients)?
A: 6.8%

Q: What about the MTD ([2]; escalated up to 400 mg b.i.d. tablet and 600 mg b.i.d. capsule) of the same compound?
A: not reached

Q: And the DLT event ([2]; 400 mg b.i.d. tablet)?
A: grade 3 depression

Q: And the DLT event ([2]; 600 mg b.i.d. capsule)?
A: grade 2 suicidal ideation

Q: What about the “Highest studied dose determined to be safe, tablet” value ([2]; tablet formulation, single agent) of the same compound?
A: 400 mg b.i.d.

Q: And the “Patients permanently discontinued owing to DLT” value ([2]; two patients)?
A: 5.1%

Q: And the “Median Tmax” value ([3]; day 15, tablet)?
A: 1.0 h

Q: And the Tmax ([3]; human, plasma, oral)?
A: 1 h

Q: And the AUC [3, 9]?
A: 11000 ng·h/mL

Q: And the AUC [3, 10]?
A: 31400 ng·h/mL

Q: And the Cmax [3, 9]?
A: 1980 ng/mL

Q: And the Cmax [3, 10]?
A: 7570 ng/mL

Q: What about the Steady state achieved ([3]; pre-dose concentrations generally stable after day 15) of the same compound?
A: ≤ 15 days

Q: And the “Best overall response of SD” value (advanced solid tumors)?
A: 18.2%

Q: And the “selectivity for MET kinase versus other kinases” value [4]?
A: 10 000 fold

Q: And the “Effect on MET-dependent tumor models” value [5]?
A: causes regression

Q: What about the “Cmax geometric mean ratio (tablet vs capsule)” value [6] of the same compound?
A: 3.0

Q: And the IC50 (MET)?
A: 0.13 nM
